The values that follow come from the EternaBench riboswitch data.

This data set deals with MS2 coat protein. Briefly: apparent Kd, MS2 coat protein; higher = weaker binding; RNA-MaP array; FMN 200 µM where present. The procedure, abridged:
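Stalled E. coli RNA polymerase transcribed each design on Illumina sequencing-chip clusters. The clusters were titrated with SNAP-549-labelled MS2 coat protein, starting at 0.7 or 1.5 nM and doubling up to 3 µM, first without ligand and then with constant ligand, in 100 mM Tris-HCl pH 7.5, 80 mM KCl, 4 mM MgCl2, BSA, DTT, yeast tRNA and Tween-20. Green signal was normalised to red-channel RNA signal and to the control-cluster median Fmax. The apparent Kd is the median of filtered binding-curve fits made for each cluster.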

The mark [1] stands for this setting: designed as: OFF switch for flavin mononucleotide, no ligand.
Where [2] appears, read: ligand present: flavin mononucleotide, designed as: OFF switch for flavin mononucleotide.
The mark [3] stands for this setting: designed as: ON switch for flavin mononucleotide, no ligand.
[4] abbreviates: ligand present: flavin mononucleotide, designed as: ON switch for flavin mononucleotide.

As for “UUAUGGAGGUAGGAUAUCAUGACGUCUUAGUUGUGAGAAGGGCUUACAUGAGGAUCACCCAUGUGGUGUUUUUG”, the apparent Kd – broadly, the concentration giving half-maximal binding under the conditions of the assay – reads like this: under setting [1], 584 nM; under setting [2], 192 nM.
Take “CUGGUUGUCGUAGGAUAUGUAGGAUAUUCCUACAUGAGGAUCACCCAUGUUCGCAUGGAAGAAGGACAGAAGGACGAUGACCAA”: the “apparent Kd” value amounted to 1160 nM under setting [3] and 8.77 nM under setting [4].
As for “UUUUUGAAGCUUCGUUAAUACAGUUAGGAUAUGAGAGACAUGAGGAUCACCCAUGUGCAUGUUGAUUAGAAGGAACAACUAUCU”, the “apparent Kd” value by setting is: under setting [1], 20.1 nM; under setting [2], 17.4 nM.
In the case of “CGAUAUGAUGCAGGAUAUCUAUCUUGAAUGAGGAGAGAAGGGCAAAGGGAGACAUAAGCCUUAUUACAUGAGGAUCACCCAUGU”, the “apparent Kd” value is, setting by setting: under setting [1], 13.3 nM; under setting [2], 11.3 nM.
As to “UUUUAACAUGAGGAUCACCCAUGUGAGGAUAUCGAAAUUUAUAUUAAUAUUAUUAUAUCGAGAAGGCACAUUUU”, the “apparent Kd” value runs as follows: under setting [1], 92.3 nM; under setting [2], 91.3 nM.
The like results for “GGUACGCAUGUAGGAUAUCGAGCUCAAAGAGCUCGAGAAGGACAUGAGGAUCACCCAUGUCGUCACAGACAGUGACGGCGUACC” were, in that order, 20 nM and 38.7 nM.
The corresponding values for “AAGAGUAGAGGAUAUAUAUGAAAAGAGUCGAAAGACUCAAAACAUGAGGAUCACCCAUGUAGAAGGCUACUCAA” are 17.8 nM and 21.1 nM.
“CAGGUAGACUGAGGAUAUACAUACCAUCAGCUAGUCUAUCUAGCUGUCACAUGAGGAUCACCCAUGUAGAAGGCAGUCUGCCUG”: the “apparent Kd” value stood at 30.5 nM under setting [1] and 122 nM under setting [2].
As for “AAUGGCGUCCAAGGAUAUCCUGACCGUUAACAUGAGGAUCACCCAUGUUGCCUAAAGGCGGCAUAGGAGAAGGUGGUACUCUGU”, the “apparent Kd” value is 73.3 nM under setting [3] and 124 nM under setting [4].
On to “GCUGCAUAGGCAGGAUAUGCAAUAAUUUAAAUAAAAUAUAAUAAAUUAACAUGAGGAUCACCCAUGUAGAAGGGCCUGUGCAGU”, for which the “apparent Kd” value under setting [1] was determined as 19.8 nM and the “apparent Kd” value under setting [2] was 19.2 nM.
For the sequence “AAAAAACAUGAGGAUCACCCAUGUCAAAAGACGUGAGGAUAUGUACAGACUUCGGUCUGUACAGAAGGCAUGUCAA”, the “apparent Kd” value stood at 30.1 nM under setting [3] and 16.5 nM under setting [4].
Regarding “CUUUCGUGAGGAUAUGUGGCUUCGAUCGUGAGAUCGAAGCUACAGAAGGCACAUGAGGAUCACCCAUGUUCCUC”, the “apparent Kd” value came out at 38.5 nM under setting [1] and 544 nM under setting [2].
With “CAAUUGGCACAGAAGGGUGACAUGAGGAUCACCCAUGUAGCGUGGUACUCAGGAGGAACCACGCCACAGGAUAUGUGCGGGCAC”, the “apparent Kd” value amounted to 30.3 nM under setting [3] and 38.8 nM under setting [4].
With “UAAGUUGAGGAGAAGGGAGCACAUGAGGAUCACCCAUGUGGUUCUUUGUGCUCAGGAUAUCCAUGGAGCUCCGUCGCGUUCCAG”, the “apparent Kd” value reads like this: under setting [1], 103 nM; under setting [2], 19.1 nM.
The corresponding values for “AGAAGUUUGUAGAAGGACGACUAAUUUGUAUUCGUAGGAUAUACUAUUUACAUGAGGAUCACCCAUGUUUUUAUGGAACAAUGU” are 11.9 nM and 17.2 nM.
With “AUUACAUGAGGAUCACCCAUGUACGGCACGUUUCAAAACACUGAGGAUAUACGAUAUGUAGGAACGUAGAAGGCAGUGGGUGCA”, the “apparent Kd” value reads like this: under setting [3], 99.7 nM; under setting [4], 34 nM.
“AACAAACAUGAGGAUCACCCAUGUCAGGAUAUCCGAAAUAAAGAAACAAUAAUAAUAAGGAGAAGGGACUAAAU”: the “apparent Kd” value runs as follows: under setting [1], 53.5 nM; under setting [2], 55.5 nM.
The corresponding values for “UUUCAGUCAGGAUAUCGUUAAUUUAAUUGUUUGUUUUAGUUCGAGAAGGGACAUGAGGAUCACCCAUGUAAUUU” are 33.1 nM and 51.3 nM.
The corresponding values for “GAGAAGUCAGGAUAUGCAUGGCGGGACUUGCGUCGUGGCGUGCAGAAGGGACAUGAGGAUCACCCAUGUAAAGG” are 143 nM and 265 nM.
Consider “AACAACUCUGUGAGGAUAUGCAAUUGUUGAUCAAGGCAGAAGGCACAUGAGGAUCACCCAUGUUCCUACAAGGG”, for which the “apparent Kd” value came to 47.3 nM under setting [1] and 110 nM under setting [2].
For “AUUUGAAGGUAGAAGGGUGACAUGAGGAUCACCCAUGUGCGAGCAUCGGACGAAGAUGGCUCGCCACAGGAUAUACCUUCAAAU”, the “apparent Kd” value is 36.7 nM under setting [3] and 46.3 nM under setting [4].
As for “AAAUUAAGAUGAGGAUAUUGACAUGAGGAUCACCCAUGUAUUUGGGAAUGUUUACUGAAUUCUUACAAGAAGGUAUACGAACUU”, the “apparent Kd” value under setting [1] worked out at 206 nM and the “apparent Kd” value under setting [2] was found to be 134 nM.
As for “CGAUUUACUGAGGAUAUUGCAUCACCCGACUGAUAAGAAGGCAGAACAUGAGGAUCACCCAUGUGGGUACUCAC”, the “apparent Kd” value under setting [1] is 80.5 nM and the “apparent Kd” value under setting [2] is 91.1 nM.
As for “CCGAAACCUCAGAAGGACCACAUGAGGAUCACCCAUGUCAAGCAAAACGGUAGGAUAUGAGGGAAAAGUCAAUAUACCCGACAG”, the “apparent Kd” value worked out at 11.3 nM under setting [3] and 4.9 nM under setting [4].
As to “ACUUUAGUAUCACAUGUAUUACAUGAGGAUCACCCAUGUUACUAGGAUAUGUAUUAGAAUUUACAACAGAAGGAGUAAGAAUGU”, the “apparent Kd” value by setting is: under setting [1], 8.17 nM; under setting [2], 9.83 nM.
In the case of “GGGUACAUCGGAGGAUAUCAUGUAAAUACAUGAGGAUCACCCAUGUCGAUGGAGAAAUCGGAGAUUGAGAAGGCCGAUGUACCG”, the “apparent Kd” value was determined as 16.9 nM under setting [3] and 7.1 nM under setting [4].
The corresponding values for “GUAGCAUACCGAGGAUAUCUAUCCCGGAAACGGACAUGAGGAUCACCCAUGUGGCGAAAGCCUUGGGAGAAGGCGGAAUGCUAC” are 46.7 nM and 17.2 nM.
For the sequence “UAUUAGUGAGGAUAUGGUAAAGAUAAGAUGAUGAAAGAACUCCAGAAGGCACAUGAGGAUCACCCAUGUAGUAG”, the “apparent Kd” value runs as follows: under setting [1], 21.8 nM; under setting [2], 24.6 nM.
“CUAUGUUAGCAGGAUAUGCCAUUAUUCCUUUUCGCAGAAGGGCUUACAUGAGGAUCACCCAUGUUACAUUUCUU”: the “apparent Kd” value reads like this: under setting [1], 12.4 nM; under setting [2], 17.6 nM.
The corresponding values for “CCCACGAAAGUCGAACGAUGUAGCAGAAGGACAAUAACAUGACAUGAGGAUCACCCAUGUGCCAUGUAGGAUAUGCUACAUGGG” are 8.24 nM and 7.14 nM.
The corresponding values for “CCAUGCGGAUGAGGAUAUUCAUUCAUGAGGAUAGAAGAAGGCGUACAUGAGGAUCACCCAUGUAUACACAUGAGGAUCCCUUAC” are 385 nM and 372 nM.
The like results for “UGUCUGAUCUAAUAACAUGAGGAUCACCCAUGUGUUCACAACUAGGAUAUCGAUUGUUAAGACGUCGAGAAGGAGUAUACAUUA” were, in that order, 39 nM and 53.5 nM.
For “UGUCGGAGCAGAGGAUAUUACAUGAGGAUCACCCAUGUAUGAACCAAUAGCUGGAAACAGCAAUGUAAGAAGGCUGCUCCGCCA”, the “apparent Kd” value is, setting by setting: under setting [1], 11.8 nM; under setting [2], 187 nM.
As to “GGUACCAUCACAGGAUAUGCUUUCCUUUGGGAAGCAGAAGGGUGUAACAUGAGGAUCACCCAUGUGGUGCCAGGGCGUGGGCCC”, the “apparent Kd” value is, setting by setting: under setting [3], 212 nM; under setting [4], 19.2 nM.
Consider “UUUUAACAUGAGGAUCACCCAUGUGAGGAUAUCGAAAUUUAUAUUAAUAUUUUUAAUACGAGAAGGCACAUUUU”, for which the “apparent Kd” value is, setting by setting: under setting [1], 47.2 nM; under setting [2], 73.6 nM.
In the case of “GGUCGUCAAAUUAACAUGAGGAUCACCCAUGUGAAAACACAUGAGGAUAUGCAUCCUAAUUGGAUGCAGAAGGCAUGGACGACC”, the “apparent Kd” value was 16.5 nM under setting [3] and 6.21 nM under setting [4].
With “AUACAUGAGGAUCACCCAUGUAAUUAAUUAAUUAAUAAGAUCUAGGAUAUCAGCUCGUUUAGAGCUGAGAAGGAGAUCACAUGU”, the “apparent Kd” value runs as follows: under setting [3], 23.4 nM; under setting [4], 13.1 nM.
As to “GAGUGACAUGAGGAUCACCCAUGUGAGGAUAUCGGACGGACCUAGUUAACUUCCGCCGCGAGAAGGCACAUCGG”, the “apparent Kd” value reads like this: under setting [1], 98.7 nM; under setting [2], 33.8 nM.
Consider “ACAUGAGGAUCACCCAUGUAUACAUAGGAUAUUGGUGAUCAGGGAUGUUUUACAGGAUAUGUCUGCGAGAAGGAUGCAAGUAGU”, for which the “apparent Kd” value is, setting by setting: under setting [3], 238 nM; under setting [4], 48.3 nM.
As to “AGCAACAUGAGGAUCACCCAUGUUGGUUCGAAAACGGACUCACAGGAUAUGCAACGUGAUCGUUUGCAGAAGGGUGCGUCCUCA”, the “apparent Kd” value under setting [3] worked out at 18.4 nM and the “apparent Kd” value under setting [4] is 28.4 nM.
The like results for “UCCUAACCGUAGAAGGGUGACAUGAGGAUCACCCAUGUGCAGCAGCCGUGAACGGCCAUGCUGCCACAGGAUAUACGGAGGAGU” were, in that order, 26.1 nM and 55 nM.
For “GUGCGUGGCUAGGAUAUUGUGGAGUUUUGUCAGCGAGAAGGAGCCACAUGAGGAUCACCCAUGUGGUGUUGCUC”, the “apparent Kd” value under setting [2] came to 67.5 nM.
Turning to “GCCAUCGUAUGAGGAUAUGGCACCGAAACGGUGCCAGAAGGCAUGUCAAUAGACAUGAGGAUCACCCAUGUGUUAUCGAUGGCC”, the “apparent Kd” value runs as follows: under setting [3], 84.9 nM; under setting [4], 11.7 nM.
Consider “GUAUCUUAUGUGAGGAUAUAUUAUGUCUUGGUGUAGUAGAAGGCACAUGAGGAUCACCCAUGUCCUAUUGGUCU”, for which the “apparent Kd” value reads like this: under setting [1], 40.9 nM; under setting [2], 116 nM.
On to “AGAAACUACGAGAAGGACAUGUGGUCCUUCUAAAACAUGAGGAUCACCCAUGUAGGAUAUCGUAGUUUCAGGAUCGUGAGAUCA”, for which the “apparent Kd” value by setting is: under setting [1], 35.5 nM; under setting [2], 7.27 nM.
For the sequence “CGCGAACAUGAGGAUCACCCAUGUGAAAAACACAGAGGAUAUGUCGCAUGCGUGUAAAAGACAGAAGGCUGUCGCG”, the “apparent Kd” value worked out at 45.5 nM under setting [3] and 21.9 nM under setting [4].
The corresponding values for “GACUUGCGCACAGGAUAUCCACAGAGCGGACGUGGAGAAGGGUGACAUGAGGAUCACCCAUGUACGUAAGUCUGGAUCACUUCC” are 29.4 nM and 26.1 nM.
The corresponding values for “AAAAAAAAAUCUCAGGAUAUAGAUUAUAGAACAUGAGGAUCACCCAUGUAGUGAAAGAAGAAAAACUAGAAGGGAGGAAAAAAAAA” are 100 nM and 66.6 nM.
